Experimental data as given in article PMC3979326 (Science signaling, 2012).
Square brackets hold non-standard residues; d marks the D form. Ends that are not written are not given here. pY = N[C@@H](Cc1ccc(OP(=O)(O)O)cc1)C(=O)O

Tests used:
[1] = test system: EGF-dependent activation of Akt (RTK-mediated activation of PI3Kβ); test: EGF-dependent Akt activation; type: cell-based; conditions: intact cells, cell line not named; fig. S7B
[2] = test system: Gβγ-mediated activation of Akt via PI3Kβ; test: Gβγ-mediated Akt activation; type: cell-based; conditions: for effect on Gβγ-mediated increase in Akt phosphorylation at Thr308: 30 μM peptide, Fig. 5A, fig. S7A; for effect on Gβγ-dependent activation of Akt (need for cell entry): fig. S7C, labeled versus unlabeled peptide
Procedure, shortened: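 HEK 293 cells were grown in DMEM with 10% FBS and transfected with human p85α, myc-p110β, myc-Akt, with or without FLAG-Gβ1 and HA-Gγ2. After overnight serum starvation, cells received myristoylated peptide (30 µM final, from DMSO stock) or TGX-221 (50 nM) for 30 min before lysis. Anti-myc immunoprecipitates were blotted for Akt and pT308-Akt, and the pAkt:total Akt ratio was quantified.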

[3] = test system: PC3 cells (PTEN-null prostate cancer); test: MTT proliferation, PC3 cells; type: cell-based; conditions: 30 μM peptides, 200 nM TGX221, means ± SEM of three experiments, Fig. 6A
[4] = test system: 532KK-DD mutant PI3Kβ; test: Lipid kinase activity, 532KK-DD mutant PI3Kβ; type: biochemical, human; conditions: pY (substrate stock 900 nM); compared with wild-type; Fig. 1F, S4A, S4B
Procedure, shortened: (§1)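 Recombinant PI3Kβ from baculovirus-infected insect cells was assayed on lipid vesicles at 1 mg/ml final (5% PIP2, 20% PS, 45% PE, 15% DOPC, 10% cholesterol, 5% sphingomyelin, by weight). Threefold enzyme stocks were 75 nM in Hepes pH 7.5, MgCl2, EDTA. Threefold substrate stocks carried 900 nM RTK-pY and/or 1.5 µM Gβ1γ2. The read-out was 32P-PIP3 captured on nitrocellulose, washed in 1 M NaCl/1% phosphoric acid.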

[5] = test system: loop-swap mutant PI3Kβ; test: Lipid kinase activity, loop-swap mutant PI3Kβ; type: biochemical, human; conditions: pY (substrate stock 900 nM); compared with wild-type; Fig. 1F, S4A, S4B
Procedure, shortened: as §1

[6] = test system: p110β–Gβ-p85α-icSH2–Gγ-C68S fusion heterotrimer; test: Lipid kinase activity, fusion heterotrimer; type: biochemical, human; conditions: fig. S3A
[7] = test system: wild-type PI3Kβ; test: Lipid kinase activity, wild-type PI3Kβ from insect cells; type: biochemical, human; conditions: no pY; Fig. 1F
Procedure, shortened: as §1

[8] = test system: 532KK-DD mutant PI3Kβ in HEK 293E cells; test: Gβγ-mediated Akt activation, 532KK-DD mutant PI3Kβ; type: cell-based, human; conditions: myc-Akt, Western blot, Fig. 2A
Procedure, shortened: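 HEK 293E cells were transfected with human p85α, mutant myc-p110β and myc-Akt, with or without FLAG-Gβ1 and HA-Gγ2, then serum-starved overnight. After anti-myc immunoprecipitation, pT308-Akt and total Akt were blotted and quantified by densitometry or infrared imaging. The pAkt:total Akt ratio is expressed as percent of basal.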

[9] = test system: p110β with p85-i or p85-ic; test: Activity of p110β with p85 truncation constructs; type: biochemical; conditions: p85-i (iSH2 only) or p85-ic (iSH2-cSH2); fig. S9
[10] = test system: p110β; conditions: ref [7]; cited from earlier work
[11] = test system: p110β–Rab5 binding; test: Rab5 pulldown assay; conditions: GST-Rab5 pulldown; fig. S8, E and F
Procedure, shortened: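 HEK 293T cells were transfected with wild-type or mutant myc-p110β plus p85α. Lysates were incubated with GTPγS-Rab5 or GST beads, washed, and bound proteins blotted.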

[12] = test system: adenylyl cyclase 2; test: Adenylyl cyclase assay, synergistic activation by Gβγ and Gαs; type: biochemical; conditions: 30 μM; 20 nM each Gαs and Gβγ; Sf9 membranes; 10 min at 30°C; fig. S8B
[13] = test system: p110β protein; test: Abundance of p110β protein in cells; type: cell-based; conditions: Fig. 5, C and D
[14] = test system: LPA-stimulated Akt phosphorylation in NIH3T3 cells; test: LPA-stimulated Akt activation; type: cell-based; conditions: 30 μM peptide, 10 nM LPA for 5 min, Western blot, Fig. 5B
[15] = test system: PC3 cells; test: Boyden chamber chemotaxis, PC3 cells; type: cell-based; conditions: 10% FBS, 20 μM (Fig. 6C legend), three experiments
Procedure, shortened: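 PC-3 cells (5×10^4) were seeded on inserts with 8.0 µm pores. The upper chamber held serum-free medium with DMSO or myristoylated test peptide. The lower chamber held medium with 10% FBS plus DMSO or peptide.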

[16] = test system: PC3 cells co-cultured with macrophages; test: Collagen invasion assay, macrophage-dependent PC3 invasion; type: cell-based; conditions: collagen I gel, 24 hours, confocal microscopy; two experiments; Fig. 6D
Procedure, shortened: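 BAC-1.2F5 macrophages and PC-3 cells were vitally labelled with red and green CellTracker dyes and co-cultured at 2.5:1. After attachment, cells were overlaid with collagen I gel and incubated 24 h with or without test peptide. Invasion into the 3D gel was quantified by laser scanning confocal detection of dye fluorescence.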

[17] = test system: NIH3T3 cells transfected with plasmid encoding PI3Kβ; test: Proliferation of PI3Kβ-transfected NIH3T3 cells; type: cell-based; conditions: fig. S7D
[18] = test system: p101–p110γ dimer; test: Gβγ-dependent activation of class IB PI3K; conditions: fig. S8A
[19] = test system: PLC-β; test: Gβγ-mediated PLC-β activation in cells; type: cell-based; conditions: COS-7 cells, 30 μM, 30 min before LiCl; [3H]inositol phosphates; fig. S8C
Procedure, shortened: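 COS-7 cells were transiently transfected with or without Gβγ plasmids. Reactions were stopped with ice-cold 50 mM formic acid and neutralised with 150 mM NH4OH after lysis. [3H]inositol phosphates were isolated on Dowex columns and quantified.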

[20] = test system: NIH3T3 cells transfected with 12V-Ras; test: Soft agar colony formation, oncogenic Ras; type: cell-based; conditions: Fig. 5E
Procedure, shortened: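 Transfected NIH 3T3 cells were grown in DMEM with 10% calf serum. Two days after transfection, 2,500 cells/well were plated in 0.3% top agar over 0.6% bottom agar. Myristoylated peptide was present at 30 µM in both gels and the medium. Colonies were counted 3 weeks later.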

[21] = test system: NIH3T3 cells expressing p110β and p85α; test: Boyden chamber migration, PI3Kβ-expressing NIH3T3 cells; type: cell-based
[22] = test system: NIH3T3 cells transfected with p110β and p85α (PI3Kβ-dependent transformation); test: Soft agar colony formation, PI3Kβ-transfected NIH3T3 cells; type: cell-based
[23] = test system: NIH3T3 cells transfected with p110β and p85α; test: Focus formation assay, PI3Kβ-transfected NIH3T3 cells; type: cell-based; conditions: 30 μM peptide; two weeks; crystal violet; Fig. 5D
Procedure, shortened: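 NIH 3T3 cells were plated at 2×10^5 cells/well and transfected with myc-p110β and p85α plasmids. Cells were grown two weeks with medium changed every two days, with myristoylated peptide at 30 µM in the medium throughout. Cells were then fixed and stained with crystal violet, and foci were counted per well.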

[24] = test system: PLCβ3; test: In vitro Gβγ-mediated activation of PLCβ; type: biochemical; conditions: PLCβ3 1 nM, 10 min at 30°C, [3H]PIP2; fig. S8D
Procedure, shortened: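 Reactions used recombinant PLCβ3 with a range of peptide concentrations, with or without 200 nM Gαq and with or without Gβγ. Buffer was 20 mM Hepes pH 7.2, 70 mM KCl, 3 mM EGTA, 10 mM NaF, 20 µM AlCl3, 5 mM MgCl2. Substrate was 33 µM PIP2/333 µM PE with [3H]PIP2, free Ca2+ 200 nM. Reactions were stopped with 10% TCA plus BSA, and supernatant counted by scintillation.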

[25] = test system: p101–p110γ dimer (PI3Kγ); test: Lipid kinase activity, immunopurified p101–p110γ, Gβγ-stimulated; type: biochemical; conditions: 1 μM p110β-peptide or QEHA, 10 μM SIGK; 200 nM Gβγ; lipid kinase assay
Procedure, shortened: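 Peptides were prepared in 20 mM Tris-HCl pH 7.4, 10 mM NaCl: test peptide 1 µM, scrambled 1 µM, SIGK 10 µM, QEHA 1 µM. Each was preincubated with 200 nM recombinant lipidated Gβγ for 30 min on ice, then with lipid vesicles 10 min on ice. Immunopurified PI3Kγ was added for 10 min before the kinase assay. Data are means ± SEM of triplicates, representative of two to three experiments.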

Cc1cc(C(C)Nc2ccccc2)c2nc(N3CCOCC3)cc(=O)n2c1 (stereo not drawn) [TGX221, reference compound]
effect on EGF-dependent activation of Akt [1]: substantial inhibitory effect
effect on Gβγ-dependent Akt activation (TGX-221) ([2]; HEK 293E cells with p110β, p85α, myc-Akt, Gβ1γ2, TGX-221 50 nM, 30 min, fig. S5A): specifically inhibited
effect on PC3 cell proliferation [3]: unaffected

ESDGG[pY]MDMSKDESID[pY]VPMLDMKGDIKYADIE
activation of mutant PI3Kβ by pY (532KK-DD) [4]: activated to a similar extent
activation of mutant PI3Kβ by pY (loop-swap) [5]: activated to a similar extent
stimulation of fusion heterotrimer [6]: could be stimulated

Gβγ: Recombinant human Gβ1, N-terminally hexahistidine-tagged bovine wild-type Gγ2
PI3Kβ activation by Gβγ in the absence of pY [7]: activated PI3Kβ in the absence of pY
stimulation of fusion heterotrimer [6]: could be stimulated
Akt activation in presence of exogenous Gβγ, 532KK-DD mutant [8]: complete loss of Akt activation
stimulation of p110β associated with p85-i or p85-ic [9]: stimulates p110β
pT308-Akt in presence of exogenous Gβγ, wild-type PI3Kβ ([2]; HEK 293E cells, wild-type PI3Kβ, myc-Akt, Western blot, Fig. 2A): marked increase
stimulation of p110β in the absence of p85 [10]: stimulates p110β

KAAEIASSDSANVSSRGGKKFLPV [myristoylated p110β-peptide]
effect on binding of p110β to Rab5 [11]: no effect
effect on EGF-dependent activation of Akt [1]: no effect
effect on synergistic activation of adenylyl cyclase by Gβγ and Gαs [12]: no effect
effect on abundance of p110β protein [13]: did not reduce the abundance of p110β protein
effect on LPA-stimulated increase in Akt phosphorylation at Thr308 [14]: completely inhibited
effect on chemotaxis of PC3 cells toward serum [15]: inhibited the chemotaxis
effect on macrophage-dependent PC3 cell invasion [16]: blocked
effect on proliferation of PI3Kβ-transfected NIH3T3 cells [17]: neither the myristoylated peptide nor pertussis toxin inhibited the proliferation
effect on Gβγ-dependent activation of class IB PI3K (p101–p110γ) [18]: no effect
effect on Gβγ-mediated increase in Akt phosphorylation at Thr308 ([2]; 30 min, Western blot): completely inhibited
effect on Gβγ-dependent activation of Akt (need for cell entry) ([2]; listed as myristoylated): inhibited Gβγ-dependent activation of Akt
effect on Gβγ-mediated activation of PLC-β in cells [19]: no effect
effect on cellular transformation by oncogenic Ras [20]: no effect
effect on enhanced migration of PI3Kβ-transfected NIH3T3 cells ([21]; Boyden chamber towards 10% FBS, 24 hours, 30 μM, Fig. 5F): blocked the enhanced migration
effect on PI3Kβ-dependent transformation, soft agar colony formation ([22]; 30 μM peptide in gels and media, colonies counted after 3 weeks, Fig. 5C): inhibited
effect on PC3 cell proliferation [3]: proliferation was inhibited
effect on PI3Kβ-dependent transformation, focus formation [23]: inhibited

KAAEIASSDSANVSSRGGKKFLPV [p110β-peptide]
effect on Gβγ-mediated activation of PLC-β in vitro [24]: no effect
effect on Gβγ-dependent activation of Akt (need for cell entry) ([2]; listed as unlabeled peptide): no such effect
effect on Gβγ-mediated activation of p101–p110γ dimers [25]: no effect on Gβγ-mediated activation of p101–p110γ dimers

NGAEKVGSADSKSIAFVSLKARSP [myristoylated scrambled peptide, reference compound]
effect on LPA-stimulated increase in Akt phosphorylation at Thr308 [14]: minimal effects
effect on Gβγ-mediated increase in Akt phosphorylation at Thr308 ([2]; 30 min, Western blot): minimal effects
effect on PC3 cell proliferation [3]: unaffected
effect on PI3Kβ-dependent transformation, focus formation [23]: but not the myristoylated scrambled peptide, inhibited

QEHAQEPERQYMHIGTMVEFAYALVGK
effect on Gβγ-mediated activation of p101–p110γ dimers [25]: inhibited

SIGKAFKILGYPDYD
effect on Gβγ-mediated activation of p101–p110γ dimers [25]: inhibited

pertussis toxin [reference compound]
effect on proliferation of PI3Kβ-transfected NIH3T3 cells [17]: neither the myristoylated peptide nor pertussis toxin inhibited the proliferation
effect on wild-type p110β-enhanced migration ([21]; pertussis toxin, fig. S6, B and C): inhibited
effect on wild-type p110β-enhanced transformation ([22]; pertussis toxin, NIH3T3 cells, fig. S6, B and C): inhibited
effect on PC3 cell proliferation [3]: proliferation was inhibited
